Source: ChEMBL document CHEMBL1134335, “Structure-activity relationships of pyridoxal phosphate derivatives as potent and selective antagonists of P2X1 receptors” (J Med Chem, 2001)
Active and inactive are the calls of the source. The rule behind the calls is not given here.

Columns and labels:
[1] = molecular target: P2Y purinoceptor 1 (Meleagris gallopavo, UniProt P49652); assay: Inhibition of 10 nM 2-MeS-ADP-stimulated phospholipase C in turkey erythrocyte membranes using [3H]inositol; assay type: functional, cell membranes
Summary of the method: (§1)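 Turkey erythrocytes labelled 18-24 h at 37 °C with 2-[³H]myo-inositol in inositol-free DMEM, then lysed hypotonically (5 mM sodium phosphate pH 7.4, 5 mM MgCl₂, 1 mM EGTA) to make ghosts. Ghosts were incubated 5 min at 30 °C in pH 7.0 Hepes/KCl buffer with 1 µM GTPγS and 10 nM 2-MeSADP. Total [³H]inositol phosphates were measured by anion-exchange chromatography; 3-8 independent determinations.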

[2] = molecular target: T1, P2X purinoceptor 2 (Rattus norvegicus, UniProt P49653); assay: Inhibition of inward ion current elicited by ATP at P2X2 receptor expressed in Xenopus oocytes; assay type: functional, cell-based, Oocyte
T1 sequence (P49653 whole entry): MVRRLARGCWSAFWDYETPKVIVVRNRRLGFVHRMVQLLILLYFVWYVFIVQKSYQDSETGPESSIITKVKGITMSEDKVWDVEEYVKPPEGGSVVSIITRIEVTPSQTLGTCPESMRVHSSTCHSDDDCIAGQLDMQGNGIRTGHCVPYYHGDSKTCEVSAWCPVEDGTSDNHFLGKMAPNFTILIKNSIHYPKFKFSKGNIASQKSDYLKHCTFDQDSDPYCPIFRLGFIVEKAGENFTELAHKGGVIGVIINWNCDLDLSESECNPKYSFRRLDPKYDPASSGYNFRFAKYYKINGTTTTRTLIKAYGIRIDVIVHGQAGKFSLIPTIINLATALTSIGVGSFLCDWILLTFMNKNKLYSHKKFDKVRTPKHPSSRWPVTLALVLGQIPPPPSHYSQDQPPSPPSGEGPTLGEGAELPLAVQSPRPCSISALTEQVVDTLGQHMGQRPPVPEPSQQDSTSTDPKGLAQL

[3] = molecular target: T2, P2X purinoceptor 3 (Rattus norvegicus, UniProt P49654); assay: Inhibition of inward ion current elicited by ATP was determined at recombinant P2X3 receptor expressed in Xenopus oocytes; assay type: functional, cell-based, Oocyte
T2 sequence (P49654 whole entry): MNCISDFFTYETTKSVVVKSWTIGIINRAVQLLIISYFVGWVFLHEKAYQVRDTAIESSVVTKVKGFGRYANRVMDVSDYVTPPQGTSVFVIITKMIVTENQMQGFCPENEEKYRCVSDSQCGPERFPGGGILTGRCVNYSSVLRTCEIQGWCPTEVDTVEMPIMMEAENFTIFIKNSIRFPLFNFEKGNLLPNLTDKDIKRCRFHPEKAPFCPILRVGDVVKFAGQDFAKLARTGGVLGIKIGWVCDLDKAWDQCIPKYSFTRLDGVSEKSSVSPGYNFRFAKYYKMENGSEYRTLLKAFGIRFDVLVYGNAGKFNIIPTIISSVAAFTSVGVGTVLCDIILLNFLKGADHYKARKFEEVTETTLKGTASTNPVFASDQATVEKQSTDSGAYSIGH

[4] = molecular target: T3, P2X purinoceptor 1 (Rattus norvegicus, UniProt P47824); assay: Inhibition of inward ion current elicited by ATP at P2X1 receptor expressed in Xenopus oocytes; assay type: functional, cell-based, Oocyte
T3 sequence (P47824 whole entry): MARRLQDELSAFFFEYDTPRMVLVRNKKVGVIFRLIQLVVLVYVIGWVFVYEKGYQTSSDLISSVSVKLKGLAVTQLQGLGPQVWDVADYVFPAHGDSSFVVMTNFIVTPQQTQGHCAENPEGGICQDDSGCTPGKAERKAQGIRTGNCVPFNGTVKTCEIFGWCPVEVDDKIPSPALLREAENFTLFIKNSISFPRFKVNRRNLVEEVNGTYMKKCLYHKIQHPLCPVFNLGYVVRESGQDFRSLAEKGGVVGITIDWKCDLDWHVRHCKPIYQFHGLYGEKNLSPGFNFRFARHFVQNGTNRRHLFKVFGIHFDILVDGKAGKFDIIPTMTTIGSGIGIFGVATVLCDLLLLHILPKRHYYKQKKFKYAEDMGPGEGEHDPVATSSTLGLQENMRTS

[5] = molecular target: T4, P2X purinoceptor 6 (Rattus norvegicus, UniProt P51579); assay: Inhibition of inward ion current elicited by ATP at rat P2X6 receptor (wild type); assay type: functional
Target sequence in this assay (P51579 whole entry): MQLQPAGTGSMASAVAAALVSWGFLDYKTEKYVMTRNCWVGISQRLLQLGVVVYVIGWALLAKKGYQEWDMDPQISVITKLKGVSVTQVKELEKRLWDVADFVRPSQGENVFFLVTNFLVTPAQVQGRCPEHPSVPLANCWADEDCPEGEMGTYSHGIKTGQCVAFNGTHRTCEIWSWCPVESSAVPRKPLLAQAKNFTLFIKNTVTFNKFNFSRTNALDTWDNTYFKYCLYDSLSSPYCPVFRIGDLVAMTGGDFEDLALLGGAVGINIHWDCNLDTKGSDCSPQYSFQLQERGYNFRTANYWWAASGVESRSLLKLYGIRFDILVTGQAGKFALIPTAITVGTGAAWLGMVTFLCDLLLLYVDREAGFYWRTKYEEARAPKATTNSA

[6] = molecular target: P2X purinoceptor 4 (Rattus norvegicus, UniProt P51577); assay: Inhibition of inward ion current elicited by ATP at rat P2X4 receptor (mutant type); assay type: functional
[7] = molecular target: T5, P2X purinoceptor 4 (Rattus norvegicus, UniProt P51577); assay: Inhibition of inward ion current elicited by ATP at rat P2X4 receptor (wild type); assay type: functional
T5 sequence (P51577 whole entry): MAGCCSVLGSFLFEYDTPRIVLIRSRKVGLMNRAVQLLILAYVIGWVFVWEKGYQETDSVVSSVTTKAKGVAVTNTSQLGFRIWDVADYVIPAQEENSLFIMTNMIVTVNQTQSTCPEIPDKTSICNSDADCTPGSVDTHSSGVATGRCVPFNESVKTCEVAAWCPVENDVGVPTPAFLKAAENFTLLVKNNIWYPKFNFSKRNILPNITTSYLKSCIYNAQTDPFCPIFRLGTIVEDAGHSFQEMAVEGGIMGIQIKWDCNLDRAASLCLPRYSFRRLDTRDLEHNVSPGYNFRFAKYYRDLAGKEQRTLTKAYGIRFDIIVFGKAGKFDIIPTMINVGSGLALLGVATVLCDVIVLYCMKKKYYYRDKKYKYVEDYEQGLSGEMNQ

[8] = molecular target: T4, P2X purinoceptor 6; assay: Inhibition of inward ion current elicited by ATP at rat P2X6 receptor (mutant type); assay type: functional
Target sequence in this assay (P51579 whole entry, looked up): as the sequence (P51579 whole entry) above

[9] = molecular target: T6, P2X purinoceptor 7 (Homo sapiens) (UniProt Q99572); assay: Percent inhibition of ATP-induced K+ efflux (with cations) in adherent HEK293 cells expressing human P2X7 receptor; assay type: functional, cell-based; conditions: concentration not given here
T6 sequence (whole entry): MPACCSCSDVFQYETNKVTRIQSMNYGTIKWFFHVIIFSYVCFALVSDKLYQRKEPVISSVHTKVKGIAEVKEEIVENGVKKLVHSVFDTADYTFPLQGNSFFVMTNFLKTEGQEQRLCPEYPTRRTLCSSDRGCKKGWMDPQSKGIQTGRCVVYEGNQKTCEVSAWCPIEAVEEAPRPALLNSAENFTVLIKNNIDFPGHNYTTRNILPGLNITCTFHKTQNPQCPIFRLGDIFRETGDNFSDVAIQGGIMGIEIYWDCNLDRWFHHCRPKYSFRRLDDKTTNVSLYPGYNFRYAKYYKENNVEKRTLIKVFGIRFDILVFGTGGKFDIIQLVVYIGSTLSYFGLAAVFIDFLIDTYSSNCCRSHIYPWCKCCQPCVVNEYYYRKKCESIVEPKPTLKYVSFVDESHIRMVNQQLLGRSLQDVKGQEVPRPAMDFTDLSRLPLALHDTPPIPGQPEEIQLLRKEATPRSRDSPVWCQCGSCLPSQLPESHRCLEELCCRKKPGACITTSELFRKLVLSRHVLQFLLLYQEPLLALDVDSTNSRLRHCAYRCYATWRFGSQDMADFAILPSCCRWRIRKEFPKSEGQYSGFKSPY
Summary of the method: (§2)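 Adherent HEK293 cells stably expressing human P2X7, grown to 90% confluence, in saline with 1 mM MgCl₂ and 1.5 mM CaCl₂ (pH 7.5). Pretreated with 30 µM compound, then 3 mM ATP for 10 min at 37 °C. Cell K⁺ was extracted in 10% HNO₃ for 2 h and read by atomic absorbance relative to untreated cells. n=3, each in duplicate.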

[10] = molecular target: T7, P2X purinoceptor 1 (Rattus norvegicus) (UniProt P47824); assay: Inhibition of inward ion current elicited by ATP at P2X1 receptor expressed in Xenopus oocytes at 10 uM; assay type: functional, cell-based; conditions: Oocyte
T7 sequence (whole entry): T3 sequence (P47824 whole entry)

[11] = molecular target: T6, P2X purinoceptor 7 (Homo sapiens); assay: Percentage inhibition of ATP-induced K+ efflux (cation free) in adherent HEK293 cells expressing human P2X7 receptor; assay type: functional, cell-based; conditions: concentration not given here
Summary of the method: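 Adherent HEK293 cells stably expressing human P2X7, in divalent cation-free saline (no added MgCl₂ or CaCl₂; pH 7.5). Pretreated with 30 µM compound, then 3 mM ATP for 10 min at 37 °C. Residual cell K⁺ was extracted in 10% HNO₃ for 2 h and measured by atomic absorbance against untreated cells. n=3, each in duplicate.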

[12] = molecular target: T6, P2X purinoceptor 7 (Homo sapiens); assay: Percent inhibition of ATP-induced K+ efflux (ethidium influx) in suspended HEK293 cells expressing human P2X7 receptor; assay type: functional, cell-based; conditions: concentration not given here
Summary of the method: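 Trypsinised HEK293 cells stably expressing human P2X7 were suspended in divalent cation-free saline in a stirred cuvette at 37 °C with 20 µM ethidium bromide. Cells were treated with 30 µM compound, then 300 µM ATP.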

[13] = molecular target: T8, P2X purinoceptor 2 (Rattus norvegicus) (UniProt P49653); assay: Inhibition of inward ion current elicited by ATP at P2X2 receptor expressed in Xenopus oocytes; IA means inactive; assay type: functional, cell-based; conditions: Oocyte
T8 sequence (whole entry): T1 sequence (P49653 whole entry)

[14] = molecular target: P2Y purinoceptor 1 (Meleagris gallopavo) (UniProt P49652); assay: Inhibition of 10 nM 2-MeS-ADP-stimulated phospholipase C in turkey erythrocyte membranes using [3H]inositol; IA means inactive; assay type: functional, cell membranes; summary of the method: as §1
[15] = molecular target: T9, P2X purinoceptor 3 (Rattus norvegicus) (UniProt P49654); assay: Inhibition of inward ion current elicited by ATP at P2X3 receptor expressed in Xenopus oocytes; IA means inactive; assay type: functional, cell-based; conditions: Oocyte
T9 sequence (whole entry): T2 sequence (P49654 whole entry)

[16] = molecular target: T6, P2X purinoceptor 7 (Homo sapiens); assay: Inhibition of ATP-induced K+ efflux (with cations) in adherent HEK293 cells expressing human P2X7 receptor; assay type: functional, cell-based; conditions: concentration not given here; summary of the method: as §2
[17] = molecular target: T7, P2X purinoceptor 1 (Rattus norvegicus); assay: Inhibition of inward ion current elicited by ATP at P2X1 receptor expressed in Xenopus oocytes; IA means inactive; assay type: functional, cell-based; conditions: Oocyte

P2Y purinoceptor 1, sequence (P49652 whole entry): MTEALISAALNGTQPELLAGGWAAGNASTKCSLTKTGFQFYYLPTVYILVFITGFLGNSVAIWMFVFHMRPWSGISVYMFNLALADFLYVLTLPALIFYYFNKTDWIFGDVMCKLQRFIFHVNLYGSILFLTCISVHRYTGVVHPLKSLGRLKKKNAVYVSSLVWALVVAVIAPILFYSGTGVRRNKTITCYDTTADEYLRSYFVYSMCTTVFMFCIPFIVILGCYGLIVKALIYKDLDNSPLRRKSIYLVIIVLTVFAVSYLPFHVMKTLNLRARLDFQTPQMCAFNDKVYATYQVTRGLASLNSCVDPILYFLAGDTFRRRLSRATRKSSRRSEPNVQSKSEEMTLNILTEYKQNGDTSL
P2Y purinoceptor 1 (Meleagris gallopavo), sequence (P49652 whole entry): as above

Structure (SMILES): Cc1nc(/N=N/c2ccc(S(=O)(=O)O)cc2S(=O)(=O)O)c(COP(=O)(O)O)c(C=O)c1O
- IC50 [1]: 16600 nM
- IC50 [2]: 1600 nM
- IC50 [3]: 240 nM
- IC50 [4]: 99 nM
- IC50 [5]: > 500000 nM
- IC50 [6]: 2600 nM
- IC50 [7]: > 500000 nM
- IC50 [8]: 2000 nM

Structure (SMILES): Cc1nc(/N=N/c2ccc(C(=O)O)cc2)c(CP(=O)(O)O)c(C=O)c1O
- IC50 [2]: 150 nM
- IC50 [3]: 128 nM
- IC50 [4]: 8.1 nM

Structure (SMILES): Cc1nc(/N=N/c2cc(S(=O)(=O)O)ccc2S(=O)(=O)O)c(COP(=O)(O)O)c(COP(=O)(O)O)c1O
- IC50 [1]: 100000 nM
- inhibition [9]: -1%
- inhibition [10]: 27%
- inhibition [11]: -7%
- inhibition [12]: 15%

Structure (SMILES): Cc1ncc2c(c1O)COP(=O)(O)OC2
- IA [13]: inactive
- Inhibition activity [14]: inactive
- IA [15]: inactive

Structure (SMILES): Cc1nc(/N=N/c2ccc(C(=O)O)cc2)c2c(c1O)COP(=O)(O)OC2
- inhibition [10]: 39%

Structure (SMILES): CNc1ncnc2c1ncn2[C@H]1C[C@H](OP(=O)(O)O)[C@@H](COP(=O)(O)O)O1
- inhibition [9]: 37%
- inhibition [11]: 24%
- inhibition [12]: 100%

Structure (SMILES): Cc1nc(/N=N/c2cc(S(=O)(=O)O)ccc2S(=O)(=O)O)c(COP(=O)(O)O)c(C=O)c1O [ISOPPADS]
- inhibition [16]: 81%
- IC50 [1]: 21400 nM
- IC50 [2]: 398 nM
- IC50 [4]: 43 nM
- inhibition [11]: 67%
- inhibition [12]: 100%

Structure (SMILES): Cc1nc(/N=N/c2cc(S(=O)(=O)O)ccc2S(=O)(=O)O)c(CP(=O)(O)O)c(C=O)c1O
- IC50 [1]: 46000 nM
- IC50 [2]: 1100 nM
- IC50 [3]: 340 nM
- IC50 [4]: 12 nM
- inhibition [9]: 51%
- inhibition [11]: 28%
- inhibition [12]: 100%

Structure (SMILES): Cc1nc(/N=N/c2ccccc2)c2c(c1O)COP(=O)(O)OC2
- Inhibition activity [14]: inactive
- IA [17]: inactive

Structure (SMILES): Cc1nc(/N=N/c2ccc(P(=O)(O)O)cc2)c(CP(=O)(O)O)c(C=O)c1O
- IC50 [1]: 27000 nM
- IC50 [2]: 948 nM
- IC50 [3]: 36 nM
- IC50 [4]: 12 nM

Structure (SMILES): Cc1nc(/N=N/c2cc(S(=O)(=O)O)ccc2Cl)c2c(c1O)COP(=O)(O)OC2
- inhibition [10]: 43%
